Calls of active or inactive are those of the source. No cut-off for these calls is given here.
How the values were obtained:
[1] = biological target: T1, Somatostatin receptor type 2 (Homo sapiens, UniProt P30874); test: Agonist activity at T7-tagged human sst2 receptor expressed in HEK293 cells at 100 to 10000 nM; format: functional, cell-based
In short: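 Immunofluorescence microscopy internalization in HEK-sst2 cells. Agonist mode: peptides at 100 nM to 10,000 nM. Antagonist mode: 100 nM [Tyr3]-octreotide with 100-fold excess of peptide. Treatment 30 min at 37 °C, 5% CO2 in growth medium, then staining with polyclonal sst2-specific R2-88 antibody; n ≥ 2.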

[2] = biological target: Somatostatin receptor type 3 (Homo sapiens, UniProt P32745); test: Displacement of [125I]-[Leu8, DTrp22, Tyr25]SRIF28 from human sst3 receptor expressed in chinese hamster CCL39 cells by autoradiography; format: cell-based
[3] = biological target: Somatostatin receptor type 4 (Homo sapiens, UniProt P31391); test: Displacement of [125I]-[Leu8, DTrp22, Tyr25]SRIF28 from human sst4 receptor expressed in chinese hamster CCL39 cells by autoradiography; format: cell-based
[4] = biological target: T1, Somatostatin receptor type 2; test: Displacement of [125I]-[Leu8, DTrp22, Tyr25]SRIF28 from human sst2 receptor expressed in chinese hamster CCL39 cells by autoradiography; format: cell-based
[5] = biological target: Somatostatin receptor type 1 (Homo sapiens, UniProt P30872); test: Displacement of [125I]-[Leu8, DTrp22, Tyr25]SRIF28 from human sst1 receptor expressed in CHOK1 cells by autoradiography; format: cell-based, CHO-K1
[6] = biological target: Somatostatin receptor type 5 (Homo sapiens, UniProt P35346); test: Displacement of [125I]-[Leu8, DTrp22, Tyr25]SRIF28 from human sst5 receptor expressed in CHOK1 cells by autoradiography; format: cell-based, CHO-K1
Somatostatin receptor type 5, sequence (P35346 whole entry): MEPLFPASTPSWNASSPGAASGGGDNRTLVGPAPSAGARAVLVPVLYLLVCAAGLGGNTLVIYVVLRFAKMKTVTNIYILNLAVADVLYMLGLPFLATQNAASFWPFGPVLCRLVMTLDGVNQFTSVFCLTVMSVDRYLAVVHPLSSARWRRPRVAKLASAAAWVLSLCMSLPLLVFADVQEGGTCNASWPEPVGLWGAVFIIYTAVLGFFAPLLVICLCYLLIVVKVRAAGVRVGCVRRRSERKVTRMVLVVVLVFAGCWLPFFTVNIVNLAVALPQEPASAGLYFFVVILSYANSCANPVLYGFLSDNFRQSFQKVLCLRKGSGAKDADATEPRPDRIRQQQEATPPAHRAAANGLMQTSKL

T1 sequence (P30874 whole entry): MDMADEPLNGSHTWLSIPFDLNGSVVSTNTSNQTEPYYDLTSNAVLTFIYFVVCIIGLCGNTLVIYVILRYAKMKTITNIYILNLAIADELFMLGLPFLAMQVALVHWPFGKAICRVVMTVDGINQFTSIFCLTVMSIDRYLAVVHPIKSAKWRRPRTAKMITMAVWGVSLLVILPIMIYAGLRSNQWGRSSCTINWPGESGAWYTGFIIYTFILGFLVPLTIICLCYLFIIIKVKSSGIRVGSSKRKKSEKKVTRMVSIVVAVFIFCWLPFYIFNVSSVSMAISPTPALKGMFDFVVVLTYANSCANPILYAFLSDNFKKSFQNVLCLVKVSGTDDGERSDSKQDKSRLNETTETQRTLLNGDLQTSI
Somatostatin receptor type 4, sequence (P31391 whole entry): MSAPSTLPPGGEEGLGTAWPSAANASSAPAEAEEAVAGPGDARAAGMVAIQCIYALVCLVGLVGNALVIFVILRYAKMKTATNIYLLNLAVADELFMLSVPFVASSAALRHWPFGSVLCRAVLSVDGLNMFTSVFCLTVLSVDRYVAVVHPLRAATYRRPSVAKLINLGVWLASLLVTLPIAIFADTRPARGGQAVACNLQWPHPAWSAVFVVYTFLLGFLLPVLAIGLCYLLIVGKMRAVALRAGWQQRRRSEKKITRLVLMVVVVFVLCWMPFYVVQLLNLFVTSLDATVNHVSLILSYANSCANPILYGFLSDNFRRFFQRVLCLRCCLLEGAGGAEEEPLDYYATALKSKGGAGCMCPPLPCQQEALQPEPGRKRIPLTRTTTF
Somatostatin receptor type 3, sequence (P32745 whole entry): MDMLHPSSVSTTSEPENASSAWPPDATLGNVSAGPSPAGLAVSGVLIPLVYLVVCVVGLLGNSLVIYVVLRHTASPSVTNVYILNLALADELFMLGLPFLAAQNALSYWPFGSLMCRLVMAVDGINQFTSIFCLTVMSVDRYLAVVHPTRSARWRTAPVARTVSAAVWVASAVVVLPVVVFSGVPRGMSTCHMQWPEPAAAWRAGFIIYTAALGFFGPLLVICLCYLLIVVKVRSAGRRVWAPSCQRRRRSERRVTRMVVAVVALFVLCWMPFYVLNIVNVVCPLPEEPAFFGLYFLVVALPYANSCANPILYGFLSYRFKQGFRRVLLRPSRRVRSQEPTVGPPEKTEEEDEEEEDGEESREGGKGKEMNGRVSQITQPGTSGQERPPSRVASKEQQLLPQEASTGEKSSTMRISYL
Somatostatin receptor type 1, sequence (P30872 whole entry): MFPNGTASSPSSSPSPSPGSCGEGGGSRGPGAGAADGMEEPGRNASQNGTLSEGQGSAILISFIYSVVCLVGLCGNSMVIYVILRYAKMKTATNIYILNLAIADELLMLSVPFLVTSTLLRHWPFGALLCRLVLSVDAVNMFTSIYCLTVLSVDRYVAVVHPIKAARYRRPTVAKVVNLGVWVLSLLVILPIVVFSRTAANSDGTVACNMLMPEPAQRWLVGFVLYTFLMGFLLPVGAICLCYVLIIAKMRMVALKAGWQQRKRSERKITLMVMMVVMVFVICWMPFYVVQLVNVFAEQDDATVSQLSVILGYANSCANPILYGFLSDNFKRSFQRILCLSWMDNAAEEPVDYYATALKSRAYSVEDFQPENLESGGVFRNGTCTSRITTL

With `C[C@@H](O)[C@H](NC(=O)[C@@H]1CSSC[C@H](NC(=O)[C@H](N)Cc2ccccc2)C(=O)N[C@@H](Cc2ccccc2)C(=O)N[C@H](Cc2c[nH]c3ccccc23)C(=O)N[C@@H](CCCCN)C(=O)N[C@@H]([C@@H](C)O)C(=O)N1)C(N)=O` the Activity [1] was “Active”, the IC50 [2] was 39 nM and the IC50 [3] was > 1000 nM. The IC50 [4] was 1.9 nM and the IC50 [5] was > 1000 nM.

With `C[C@@H](O)[C@H](NC(=O)[C@H]1CCSSCC[C@@H](NC(=O)[C@H](N)Cc2ccccc2)C(=O)N[C@@H](Cc2ccccc2)C(=O)N[C@H](Cc2c[nH]c3ccccc23)C(=O)N[C@@H](CCCCN)C(=O)N[C@@H]([C@@H](C)O)C(=O)N1)C(N)=O` the Activity [1] was “Active”.

`C[C@@H](O)[C@@H]1NC(=O)[C@H](CCCCN)NC(=O)[C@@H](Cc2c[nH]c3ccccc23)NC(=O)[C@H](Cc2ccc(O)cc2)NC(=O)[C@H](NC(=O)[C@@H](N)Cc2ccc(Cl)cc2)CCSSCC[C@@H](C(=O)N[C@@H](Cc2ccc3ccccc3c2)C(N)=O)NC1=O` showed an IC50 [6] of 199 nM, an IC50 [2] of 359 nM and an IC50 [3] of 174 nM. The IC50 [4] was 267 nM and the IC50 [5] was 763 nM.

For `C[C@@H](O)[C@H](NC(=O)[C@@H]1NC(=O)[C@H]([C@@H](C)O)NC(=O)[C@H](CCCCN)NC(=O)[C@@H](Cc2c[nH]c3ccccc23)NC(=O)[C@H](Cc2ccccc2)NC(=O)[C@H](NC(=O)[C@H](N)Cc2ccccc2)SS1)C(N)=O`, the IC50 [6] was > 1000 nM, the IC50 [2] was > 1000 nM and the IC50 [3] was 214 nM. The IC50 [4] was 337 nM and the IC50 [5] was > 1000 nM.

Molecule `C[C@@H](O)[C@H](NC(=O)[C@@H]1CCSSCC[C@H](NC(=O)[C@H](N)Cc2ccccc2)C(=O)N[C@@H](Cc2ccccc2)C(=O)N[C@H](Cc2c[nH]c3ccccc23)C(=O)N[C@@H](CCCCN)C(=O)N[C@@H]([C@@H](C)O)C(=O)N1)C(N)=O` has an IC50 [6] of 109 nM, an IC50 [2] of 452 nM and an IC50 [3] of 115 nM. For the same molecule, the IC50 [4] was 4.9 nM and the IC50 [5] was > 1000 nM.
